Experimental data from ChEMBL document CHEMBL3351787, “Electrophilic warhead-based design of compounds preventing NLRP3 inflammasome-dependent pyroptosis” (J Med Chem, 2014).

How the values were obtained:
[1] = Antipyroptotic activity in PMA-differentiated and LPS-primed human THP1 cells assessed as decrease in ATP-induced pyroptosis measured as LDH activity at 10 uM after 1 hrs by colorimetric assay; format: functional; conditions: THP-1, 1 h
[2] = Cytotoxicity against human HK2 cells assessed as cell viability after 72 hrs by MTT assay; format: cell-based, HK-2; conditions: read-out: TC50
In short: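 MTT viability assay in human renal epithelial HK-2 cells. TC50 defined as molar concentration lowering HK-2 viability by 50%.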

[3] = cysteamine reactivity assessed as second-order reaction rate constant in PBS at pH 7.4 and […] by DTNB spectrophotometric assay
[4] = target: NACHT, LRR and PYD domains-containing protein 3 (Homo sapiens) (UniProt Q96P20); assay: Inhibition of recombinant NLRP3-ATPase (unknown origin) assessed as hydrolysis of ATP at 10 uM
Chain of NACHT, LRR and PYD domains-containing protein 3 (Homo sapiens) (Q96P20 whole entry, the tested form may be a part): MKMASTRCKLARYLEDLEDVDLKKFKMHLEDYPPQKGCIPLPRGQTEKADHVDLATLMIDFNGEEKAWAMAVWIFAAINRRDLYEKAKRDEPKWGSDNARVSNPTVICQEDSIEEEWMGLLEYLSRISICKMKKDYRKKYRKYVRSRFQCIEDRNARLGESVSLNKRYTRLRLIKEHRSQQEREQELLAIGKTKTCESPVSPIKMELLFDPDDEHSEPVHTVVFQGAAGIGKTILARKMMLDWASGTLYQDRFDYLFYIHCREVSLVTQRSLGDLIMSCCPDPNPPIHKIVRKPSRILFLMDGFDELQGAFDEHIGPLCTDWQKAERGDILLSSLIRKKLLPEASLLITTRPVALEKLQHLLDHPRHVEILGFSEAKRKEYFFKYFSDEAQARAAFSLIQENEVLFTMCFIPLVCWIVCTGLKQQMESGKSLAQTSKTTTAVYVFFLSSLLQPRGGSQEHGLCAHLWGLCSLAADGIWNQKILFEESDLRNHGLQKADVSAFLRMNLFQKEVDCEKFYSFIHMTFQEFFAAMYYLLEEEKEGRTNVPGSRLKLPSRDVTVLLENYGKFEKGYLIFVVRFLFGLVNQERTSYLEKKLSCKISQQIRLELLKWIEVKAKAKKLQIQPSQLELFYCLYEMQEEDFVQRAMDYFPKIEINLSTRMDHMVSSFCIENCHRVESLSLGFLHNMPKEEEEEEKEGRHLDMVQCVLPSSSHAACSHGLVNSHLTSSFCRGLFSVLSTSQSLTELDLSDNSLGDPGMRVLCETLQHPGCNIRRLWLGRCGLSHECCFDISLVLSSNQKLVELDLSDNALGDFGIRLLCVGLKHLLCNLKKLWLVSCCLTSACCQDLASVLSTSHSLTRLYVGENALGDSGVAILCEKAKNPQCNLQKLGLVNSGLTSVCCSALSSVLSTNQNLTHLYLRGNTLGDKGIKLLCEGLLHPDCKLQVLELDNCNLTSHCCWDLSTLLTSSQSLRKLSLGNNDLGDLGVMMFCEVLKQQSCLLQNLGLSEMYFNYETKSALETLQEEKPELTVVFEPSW
In short: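 Recombinant NLRP3 (0.01 μg) pre-incubated 15 min with compound (10 μM); ATP 250 μM then added and incubated 1 h at 37 °C. ATP hydrolysis quantified as Pi content by colorimetric phosphate detection. Expressed as % inhibition vs vehicle; mean±SEM of ≥3 experiments in duplicate.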

[5] = Antipyroptotic activity in PMA-differentiated and LPS-primed human THP1 cells assessed as decrease in ATP-induced pyroptosis measured as LDH activity after 1 hrs pretreated with 5 mM ATP for 1 hr by colorimetric assay; format: functional, cell-based; conditions: thp-1
In short: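 PMA-differentiated, LPS-primed THP-1 cells pre-treated 1 h with compound (0.001-10 μM), then ATP 5 mM for 1 h. LDH in collected supernatant read colorimetrically; output as decrease of cell death vs vehicle. EC50 taken as concentration giving 50% of maximal possible effect. Mean±SEM of at least four experiments in triplicate.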

[6] = (§1) Antipyroptotic activity in PMA-differentiated and LPS-primed human THP1 cells assessed as decrease in nigericin-induced pyroptosis measured as LDH activity after 1 hrs pretreated with 10 uM nigericin for 1.5 hrs by colorimetric assay; format: functional, cell-based; conditions: thp-1
In short: (§2)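 Differentiated (PMA) and LPS-primed THP-1 cells received compound at 0.001-10 μM 1 h ahead of nigericin (10 μM, 1.5 h). Supernatant LDH activity measured by colorimetric assay, expressed as decrease of cell death vs vehicle alone; pEC50 derived from concentration-response curves. Mean±SEM, ≥4 experiments in triplicate.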

THP-1 = assay: as §1; format: functional, cell-based; in short: as §2
Caspase-1 (Homo sapiens) [7] = target: T1, Caspase-1 (Homo sapiens) (UniProt P29466); assay: Inhibition of caspase 1 (unknown origin) using N-acetyl-Tyr-Val-Ala-Asp-para-nitroanilide substrate assessed as rate of para-nitroanilide release after 15 to 60 mins preincubation by spectrophotometric assay
T1 sequence (whole entry): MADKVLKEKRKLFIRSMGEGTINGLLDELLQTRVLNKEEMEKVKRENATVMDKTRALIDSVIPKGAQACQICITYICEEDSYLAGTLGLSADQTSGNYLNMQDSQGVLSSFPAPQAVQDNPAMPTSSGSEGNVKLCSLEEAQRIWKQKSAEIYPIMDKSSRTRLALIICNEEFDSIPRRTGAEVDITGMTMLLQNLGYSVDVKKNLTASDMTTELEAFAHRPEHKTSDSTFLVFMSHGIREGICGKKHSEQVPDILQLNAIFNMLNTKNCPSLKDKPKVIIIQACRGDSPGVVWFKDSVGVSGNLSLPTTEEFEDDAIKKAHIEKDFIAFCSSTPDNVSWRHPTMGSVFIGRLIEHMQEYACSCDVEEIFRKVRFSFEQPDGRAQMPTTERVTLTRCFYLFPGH
In short: (§3)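 Caspase-1 from THP-1 cell cultures (50 U) pre-incubated 15-60 min with compound at 0.01-10 μM, then activity followed continuously by pNA release from Ac-YVAD-pNA (200 μM; 1 h) at 405 nm. kobs at each concentration used to obtain kinact (irreversible first-order rate) and Ki = k-1/k1.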

Caspase-1 (Homo sapiens) [8] = target: T1, Caspase-1 (Homo sapiens); assay: Inhibition of caspase 1 (unknown origin) using N-acetyl-Tyr-Val-Ala-Asp-para-nitroanilide substrate assessed as rate of para-nitroanilide release at 0.01 to 10 uM by spectrophotometric assay; conditions: TDE = time-dependent effect; in short: as §3
Caspase-1 (Homo sapiens) [9] = target: T1, Caspase-1 (Homo sapiens); assay: (§4) Inhibition of caspase 1 (unknown origin) using N-acetyl-Tyr-Val-Ala-Asp-para-nitroanilide substrate assessed as rate of para-nitroanilide release by spectrophotometric assay; in short: as §3
Caspase-1 = target: T2, Caspase-1 (Homo sapiens, UniProt P29466); assay: as §4; in short: as §3
T2 sequence (P29466 whole entry): T1 sequence (whole entry)

Caspase-1 (Homo sapiens) [10] = target: T1, Caspase-1 (Homo sapiens); assay: Inhibition of caspase 1 (unknown origin) using N-acetyl-Tyr-Val-Ala-Asp-para-nitroanilide substrate assessed as rate of para-nitroanilide release at 10 uM by spectrophotometric assay
In short: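 Caspase-1 enzyme from THP-1 cultures (50 U) pre-incubated 15 min with compound (10 μM) in reaction buffer at 37 °C. Ac-YVAD-pNA substrate (200 μM) added; pNA release monitored continuously at 405 nm over 1 h. Reported as % inhibition vs vehicle; mean±SEM, ≥3 experiments in duplicate.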

SMILES | inhibition at 10 µM [1] [%] | CC50 at 72 h [2] [µM] | further results
C=C(C(=O)OCC)C(O)c1ccc(Cl)cc1 (centres undefined) | 50.5 | 34.9 | 
C=C(C#N)C(O)c1c(Cl)cccc1Cl (centres undefined) | 51.5 | 16.3 | 
C=C(C#N)C(O)c1ccc(Cl)cc1Cl (centres undefined) | 14.1 | 36.4 | 
C=C(C(=O)OCC)C(O)c1cccc(Cl)c1 (centres undefined) | 44.8 | 28.9 | 
C=C(C#N)C(O)c1ccccn1 (centres undefined) | 52.7 | 20.5 | 
C=C(C(=O)OCC)C(O)c1c(Cl)cccc1Cl (centres undefined) | 76.6 | 45.2 | 
C=C(C(=O)O)C(O)c1ccccc1Cl (centres undefined) | 42 | > 100 | k2 [3]: 0.117 M⁻¹ s⁻¹; inhibition [4]: 80.2%
C=C(C(=O)CC)C(O)c1ccccc1Cl (centres undefined) | 12.1 | 1.9 | k2 [3]: 7.16 M⁻¹ s⁻¹
C=C(C(=O)OCC)C(O)C1CCCCC1 (centres undefined) | 64.3 | > 100 | 
C=C1C(=O)O[C@@H]2C3O[C@]3(C)CC/C=C(\C)CC[C@@H]12 (some centres undefined) | 100 | 20.1 | pEC50 [5]: 6.9; pEC50 [6]: 6.3; inhibition (THP-1): Dose-dependent effect; inhibition (Caspase-1 (Homo sapiens) [7]): Dose-dependent effect; inhibition (Caspase-1 (Homo sapiens) [8]): tde; k2 [3]: 47.9 M⁻¹ s⁻¹; Kinact (Caspase-1 (Homo sapiens) [9]): 4 s⁻¹; Ki (Caspase-1): 10.6 µM; inhibition [4]: 25.9%
C=C(C(=O)OCC)C(O)c1ccccn1 (centres undefined) | 54.3 | 53.4 | 
C=C(C(=O)OCC)C(OCCC(=O)OCC)c1c(Cl)cccc1Cl (centres undefined) | 68.8 | > 100 | pEC50 [5]: 6.9; pEC50 [6]: 6.9; inhibition (THP-1): Dose-dependent effect
C=C(C#N)C(O)c1ccccc1[N+](=O)[O-] (centres undefined) | 97.9 | 3.6 | 
C=C(C#N)C(O)c1cccc2ccccc12 (centres undefined) | 53.5 | 10.1 | 
CCOC(=O)/C(=C/I)C(O)c1ccccc1Cl (centres undefined) | 5.1 | 6.4 | 
C/C=C(/C(=O)OCC)C(O)c1ccccc1Cl (centres undefined) | 31.8 | 73.8 | pEC50 [5]: 6.9; pEC50 [6]: 6.8; inhibition (THP-1): Dose-dependent effect
CCOC(=O)/C(=C\I)C(O)c1ccccc1Cl (centres undefined) | 17.6 | 5.9 | 
C=C(C(=O)OCC)C(O)c1cc(Cl)cc(Cl)c1 (centres undefined) | 78.4 | 18.8 | 
C=C(C(=O)OCC)C(O)c1ccccc1F (centres undefined) | 82.3 | 25.4 | pEC50 [5]: 6.8; pEC50 [6]: 6.6; inhibition (THP-1): Dose-dependent effect

SMILES | inhibition at 10 µM [1] [%] | CC50 at 72 h [2] [µM] | further results
C=C(C(=O)OCC)C(OCCC(=O)OCC)c1ccccc1Cl (centres undefined) | 58.3 | > 100 | 
C=C(C#N)C(O)c1ccccc1F (centres undefined) | 30.5 | 12.9 | 
CCOC(=O)C(C)C(O)c1ccccc1Cl (centres undefined) | 1.6 | 75.5 | 
C=C(C(=O)OCC)C(O)c1ccccc1Br (centres undefined) | 53.7 | 55.9 | 
C=C(C#N)C(O)c1ccccc1Br (centres undefined) | 81.3 | 21.8 | 
C=C(C#N)C(O)c1ccccc1Cl (centres undefined) | 83 | 11.6 | k2 [3]: 0.777 M⁻¹ s⁻¹; inhibition (Caspase-1 (Homo sapiens) [10]): 36.2%; inhibition [4]: 80.5%
C=C(C(=O)OCC)C(O)c1ccccc1 (centres undefined) | 45.8 | 64.5 | k2 [3]: 0.524 M⁻¹ s⁻¹
CCOC(=O)/C(=C\c1ccccc1)C(O)c1ccccc1Cl (centres undefined) | 52.5 | > 100 | k2 [3]: 0.588 M⁻¹ s⁻¹
C=C(C(=O)OCC)C(O)c1ccccc1OC (centres undefined) | 26.8 | 45.8 | k2 [3]: 0.423 M⁻¹ s⁻¹
C/C=C(\C(=O)OCC)C(O)c1ccccc1Cl (centres undefined) | 36.2 | 80.1 | pEC50 [5]: 7; pEC50 [6]: 6.3; inhibition (THP-1): Dose-dependent effect; k2 [3]: 0.126 M⁻¹ s⁻¹; inhibition (Caspase-1 (Homo sapiens) [10]): 25.4%; inhibition [4]: 23.3%
C=C(C(=O)NCCC)C(O)c1ccccc1Cl (centres undefined) | 31.2 | 83.5 | k2 [3]: 0.126 M⁻¹ s⁻¹
C=C(C(=O)OCC)C(OCCC(=O)OCC)c1ccc(Cl)cc1Cl (centres undefined) | 43.9 | > 100 | pEC50 [5]: 7.1; pEC50 [6]: 6.7; inhibition (THP-1): Dose-dependent effect
C=C(C(=O)OCC)C(O)c1ccccc1[N+](=O)[O-] (centres undefined) | 63.7 | 7.8 | pEC50 [5]: 6.5; pEC50 [6]: 6.7; inhibition (THP-1): Dose-dependent effect
C=C(C#N)C(O)c1ccccc1 (centres undefined) | 54.1 | 22.3 | 
CCOC(=O)/C(=C/c1ccccc1)C(O)c1ccccc1Cl (centres undefined) | 55.5 | > 100 | 
C=C(C(=O)OCC)C(O)c1ccc(Cl)cc1Cl (centres undefined) | 72.4 | 70.5 | 
C=C(C(=O)OCC)C(O)c1ccccc1C (centres undefined) | 37.8 | 56.7 | 
C=C(C(=O)OCC)C(C)O (centres undefined) | 59.6 | 22.5 | 
